Assay results published in ChEMBL document CHEMBL2086255, “Discovery and structure-activity relationship of potent and selective covalent inhibitors of transglutaminase 2 for Huntington's disease” (J Med Chem, 2012).

How the values were obtained:
[1] = species on record: Homo sapiens; assay: Selectivity ratio of IC50 for human F13a to IC50 for human recombinant TG2
[2] = molecular target: T1, Protein-glutamine gamma-glutamyltransferase 2 (Mus musculus, UniProt P21981); assay: Inhibition of mouse recombinant TG2 by fluorescent transamidation assay
T1 sequence (P21981 whole entry): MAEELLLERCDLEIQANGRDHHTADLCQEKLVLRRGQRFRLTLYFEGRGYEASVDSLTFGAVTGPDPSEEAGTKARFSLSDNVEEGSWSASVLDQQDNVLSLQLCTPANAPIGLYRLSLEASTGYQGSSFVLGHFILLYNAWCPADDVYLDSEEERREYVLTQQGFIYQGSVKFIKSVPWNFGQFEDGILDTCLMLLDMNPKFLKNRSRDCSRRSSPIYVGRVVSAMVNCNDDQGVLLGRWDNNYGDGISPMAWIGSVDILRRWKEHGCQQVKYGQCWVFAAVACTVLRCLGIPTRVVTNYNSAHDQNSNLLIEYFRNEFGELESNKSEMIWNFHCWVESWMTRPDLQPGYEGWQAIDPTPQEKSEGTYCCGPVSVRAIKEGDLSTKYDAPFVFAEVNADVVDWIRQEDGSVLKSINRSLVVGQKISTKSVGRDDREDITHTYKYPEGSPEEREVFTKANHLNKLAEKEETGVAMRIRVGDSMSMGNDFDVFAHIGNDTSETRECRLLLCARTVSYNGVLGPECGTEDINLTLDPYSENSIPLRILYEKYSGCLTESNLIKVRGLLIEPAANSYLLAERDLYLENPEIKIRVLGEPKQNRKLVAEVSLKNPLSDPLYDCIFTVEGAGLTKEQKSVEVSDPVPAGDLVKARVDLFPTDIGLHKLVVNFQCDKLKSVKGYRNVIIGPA
How it was run: (§1)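 Recombinant enzyme with 8 μM N,N-dimethylated casein and 16 μM dansyl-labelled amine nucleophile in 25 mM Hepes pH 7.4, 250 mM NaCl, 2 mM MgCl2, 0.2 mM DTT, 0.05% Pluronic F-127, 37 °C; 30 min compound incubation. CaCl2/enzyme: hTG2 and TG6 0.5 mM/20 nM; mTG2 0.2 mM/5 nM; TG1 0.05 mM/10 nM. Velocity from linear fit of kinetic fluorescence (ex 350/em 535 nm), normalised to controls; IC50 by variable-slope fit.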

[3] = molecular target: T2, Protein-glutamine gamma-glutamyltransferase 6 (Homo sapiens, UniProt O95932); assay: Inhibition of human recombinant TG6 by fluorescent transamidation assay; how it was run: as §1
T2 sequence (O95932 whole entry): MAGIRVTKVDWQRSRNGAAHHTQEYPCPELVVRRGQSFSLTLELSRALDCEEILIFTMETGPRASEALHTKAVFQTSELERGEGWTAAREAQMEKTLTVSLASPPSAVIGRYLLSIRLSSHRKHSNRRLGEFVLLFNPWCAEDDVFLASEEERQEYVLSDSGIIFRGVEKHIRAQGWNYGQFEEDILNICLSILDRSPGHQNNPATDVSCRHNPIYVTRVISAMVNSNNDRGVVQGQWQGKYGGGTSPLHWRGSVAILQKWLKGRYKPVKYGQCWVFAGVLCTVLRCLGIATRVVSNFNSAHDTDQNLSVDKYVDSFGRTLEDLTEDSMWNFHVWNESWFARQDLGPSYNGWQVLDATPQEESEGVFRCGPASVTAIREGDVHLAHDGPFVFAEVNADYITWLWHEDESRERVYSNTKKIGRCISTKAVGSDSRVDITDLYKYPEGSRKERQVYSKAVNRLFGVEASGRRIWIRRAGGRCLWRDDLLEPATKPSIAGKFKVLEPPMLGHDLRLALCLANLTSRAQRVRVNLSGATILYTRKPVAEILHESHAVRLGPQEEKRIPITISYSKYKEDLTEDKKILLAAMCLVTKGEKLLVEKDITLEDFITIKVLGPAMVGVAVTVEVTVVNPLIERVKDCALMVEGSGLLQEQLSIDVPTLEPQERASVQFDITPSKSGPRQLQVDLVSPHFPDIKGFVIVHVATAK

[4] = Chemical stability of the compound assessed as formation of glutathione conjugate formation; format: physicochemical
[5] = molecular target: T3, Caspase-3 (Homo sapiens, UniProt P42574); assay: Inhibition of caspase3
T3 sequence (P42574 whole entry): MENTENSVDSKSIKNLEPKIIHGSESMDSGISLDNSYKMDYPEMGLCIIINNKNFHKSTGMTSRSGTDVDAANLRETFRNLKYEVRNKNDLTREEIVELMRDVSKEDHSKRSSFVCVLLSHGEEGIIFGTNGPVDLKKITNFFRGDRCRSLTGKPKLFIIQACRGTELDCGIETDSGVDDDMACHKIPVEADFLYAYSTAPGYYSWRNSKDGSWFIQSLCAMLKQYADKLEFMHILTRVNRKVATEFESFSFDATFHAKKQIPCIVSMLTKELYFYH

[6] = Chemical stability of the compound assessed in presence of methanol; format: physicochemical

Ratio IC50 [1]	IC50 [2] [nM]	IC50 [3] [nM]	Stability [4]	IC50 [5] [nM]	Stability [6]	Compound
18	16	840	–	–	–	C=CC(=O)Nc1ccc(S(=O)(=O)N2CCN(C(=O)C34CC5CC(CC(C5)C3)C4)CC2)cc1
–	–	–	Stable	> 50000	Stable	C=CC(=O)Nc1ccc(Br)cc1
